Screens from PubChem.
Arrestin-AP2 inh = inhibitors of beta-arrestin/AP2 binding, primary screen, biochemical, GPCR trafficking, flow cytometry; beta-arrestin 1 C-terminal peptide binding to AP2 beta2-adaptin appendage (human); FITC-arrestin peptide / GST-AP2 beads; AP2 beta2 appendage carries R879A mutation; inhibition, % at 10 µM; actives 0.31% (n = 340,000); AID 504490, 2011;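 active = inhibition above a set limit, near 3 SD of compounds lacking own fluorescence, cut at about 54% in these data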;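 note: plate controls were DMSO wells for no effect and 5 µM unlabelled arrestin peptide for full effect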
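test system = AP2 appendage R879A on GSH beads | buffer or medium = PBS plus Tween 20 (0.05%) and BSA (0.1%) | incubation = 12 min plus 1 h, RT | detection = bead flow cytometry, FITC channel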
MEKK2 mut-MEK5 = MEK5 binding signal on mutant MEKK2 PB1, primary screen, biochemical, multiplex bead flow cytometry, Alexa488-MEK5. AID 1530, 2009. Alexa488-MEK5 binding to MEKK2 mutant. percent response, % at 10 µM. actives 0.35% (n = 290,000); in the data active = percent response above about 24%, passing the limit was not always enough
MEKK2 WT-MEK5 = modulators of MEK5 binding to wildtype MEKK2, primary screen, biochemical, multiplex bead flow cytometry, Alexa488-MEK5; actives 1.1% (n = 290,000); Alexa488-MEK5 binding to MEKK2 WT; actives lie on both sides; binding response (% of control), % at 10 µM; AID 1531, 2009; in the data active = binding response below about 67% or above about 130%
MEKK3 PB1 HTS = modulators of MEKK3-MEK5 PB1 binding, primary screen, biochemical, wildtype MEKK3, multiplex bead flow cytometry, Alexa488-MEK5 | Mitogen-activated protein kinase kinase kinase 3 (Homo sapiens), Q99759 | bead-based flow cytometry, Alexa488-MEK5 binding to MEKK3; actives lie on both sides; 0 = blocked by unlabeled MEK5, 100 = vehicle | binding response (% of control), % at 10 µM | actives 1.4% (n = 290,000) | AID 1529, 2009;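 active = binding response more than 3 SD above or below the average of its plate-row segment, actives on both sides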;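 note: Alexa488 bead fluorescence after subtracting the streptavidin-only scavenger bead signal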
Target sequence (Q99759 whole entry, looked up): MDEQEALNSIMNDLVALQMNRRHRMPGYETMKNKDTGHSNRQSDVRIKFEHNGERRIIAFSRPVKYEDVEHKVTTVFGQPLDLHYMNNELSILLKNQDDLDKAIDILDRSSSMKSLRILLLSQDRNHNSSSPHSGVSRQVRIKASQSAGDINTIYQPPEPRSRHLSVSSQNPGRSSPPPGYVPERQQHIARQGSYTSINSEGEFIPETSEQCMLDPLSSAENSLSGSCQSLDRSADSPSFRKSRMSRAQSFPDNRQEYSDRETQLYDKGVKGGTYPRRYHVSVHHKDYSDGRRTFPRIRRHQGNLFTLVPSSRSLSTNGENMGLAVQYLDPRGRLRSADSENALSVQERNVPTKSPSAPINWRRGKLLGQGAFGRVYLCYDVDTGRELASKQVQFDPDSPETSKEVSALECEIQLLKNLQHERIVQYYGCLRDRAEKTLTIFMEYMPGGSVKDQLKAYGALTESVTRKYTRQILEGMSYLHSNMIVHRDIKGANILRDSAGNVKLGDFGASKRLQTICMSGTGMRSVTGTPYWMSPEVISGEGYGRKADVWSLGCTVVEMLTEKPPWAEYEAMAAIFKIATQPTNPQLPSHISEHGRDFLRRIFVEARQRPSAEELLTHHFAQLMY
MEKK2wt confirm = modulators of MEK5 binding to wildtype MEKK2, confirmation, biochemical, single concentration, multiplex bead flow cytometry; shares compounds with MEKK3 PB1 HTS; Alexa488-MEK5 binding to MEKK2 WT; actives lie on both sides; binding response (% of control), % at 10 µM; actives 2.4% (n = 5,900); in the data active = binding response below about 16% or above about 210%; inactive = in between
MEKK2mut-MEK5 = mutant MEKK2 PB1-MEK5 binding signal retest – biochemical, single concentration, multiplex bead flow cytometry, confirmation. shares compounds with MEKK3 PB1 HTS. Alexa488-MEK5 binding to MEKK2 mutant. percent response, % at 10 µM. actives 2% (n = 5,900). AID 1893, 2009; in the data active = percent response mostly above about 71%, no sharp cut-off; inactive = mostly below about 38%;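 note: higher means compound restores mutant binding toward wildtype level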
MEKK3 confirm = MEKK3 wild-type PB1 binding to MEK5, inhibitors, confirmation, biochemical, bead multiplex flow cytometry, single concentration, wildtype. actives 1.8% (n = 5,900). Alexa488-MEK5 binding to MEKK3; active compounds read low. binding response (% of control), % at 10 µM. shares compounds with MEKK3 PB1 HTS;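 active = binding response below 72% of control, or above a set upper limit, though filed actives all read lower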;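 note: 100% = DMSO only wells and 0% = binding blocked by excess unlabeled MEK5; lower values mean stronger disruption of MEK5 binding to MEKK3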
Active calls of the source: *; [ ] = remark or other dose. Hits are enriched below; roughly 2.3% of the tested compounds scored in any of these assays.

CN(CCC#N)C(=O)COC(=O)c1ccc2c(=O)n3c(nc2c1)CCC3 was read as Arrestin-AP2 inh 38, MEKK2 mut-MEK5 0, MEKK2 WT-MEK5 111, MEKK3 PB1 HTS 128*, MEKK2wt confirm 98, MEKK2mut-MEK5 -1 and MEKK3 confirm 99.
CCCCc1ccc(S(=O)(=O)Nc2ccc(C)c(NS(C)(=O)=O)c2)cc1 was read as Arrestin-AP2 inh 23, MEKK2 mut-MEK5 29, MEKK2 WT-MEK5 113, MEKK3 PB1 HTS 137*, MEKK2wt confirm 100, MEKK2mut-MEK5 1 and MEKK3 confirm 101.
C/C=C(\C)C(=O)NCCN1C2=NC[C@H](Cc3ccccc3)N2C[C@H]1Cc1ccc(O)cc1 was read as Arrestin-AP2 inh 1, MEKK2 mut-MEK5 36, MEKK2 WT-MEK5 153*, MEKK3 PB1 HTS 108, MEKK2wt confirm 122, MEKK2mut-MEK5 10 and MEKK3 confirm 99.
For CCOc1cc(C2C(C#N)=C(N)Oc3n[nH]c(-c4ccccc4)c32)ccc1O (stereo not given) the results were Arrestin-AP2 inh 2, MEKK2 mut-MEK5 8, MEKK2 WT-MEK5 113, MEKK3 PB1 HTS 125*, MEKK2wt confirm 99, MEKK2mut-MEK5 -4 and MEKK3 confirm 101.
For Cc1ccc(SCC(=O)OCc2csc(CC(=O)Nc3ccccc3C)n2)cc1C the results were Arrestin-AP2 inh 29.
Screening Cc1cc(OCC(=O)NC2CCCCC2)ccc1Cl returned Arrestin-AP2 inh 3, MEKK2 mut-MEK5 2, MEKK2 WT-MEK5 105, MEKK3 PB1 HTS 147*, MEKK2wt confirm 107, MEKK2mut-MEK5 3 and MEKK3 confirm 102.
For COc1ccc2c(c1)C(=O)OC2CC(=O)O (stereo not given) the results were Arrestin-AP2 inh 12, MEKK2 mut-MEK5 -15, MEKK2 WT-MEK5 14*[inhibitor], MEKK3 PB1 HTS 9.0*[inhibitor], MEKK2wt confirm 105, MEKK2mut-MEK5 0 and MEKK3 confirm 105.
Screening Oc1ccc(Cl)cc1C=NCCc1ccccc1 returned Arrestin-AP2 inh 34, MEKK2 mut-MEK5 0, MEKK2 WT-MEK5 100, MEKK3 PB1 HTS 129*, MEKK2wt confirm 101, MEKK2mut-MEK5 -2 and MEKK3 confirm 96.
Screening Cc1ccccc1OCCNC(=O)CNC(=O)c1ccccc1O returned Arrestin-AP2 inh -5, MEKK2 mut-MEK5 -9, MEKK2 WT-MEK5 76, MEKK3 PB1 HTS 79*[inhibitor], MEKK2wt confirm 103, MEKK2mut-MEK5 4 and MEKK3 confirm 103.
`Cc1cc(-c2ccccc2)nc(N/N=C/c2ccc(O)cc2O)n1` gave Arrestin-AP2 inh -16, MEKK2 mut-MEK5 6, MEKK2 WT-MEK5 111 and MEKK3 PB1 HTS 108.
Screening CCOc1nc(Nc2ccc(OC)c(Cl)c2)nc(N2CCN(c3ccc(OC)cc3)CC2)n1 returned Arrestin-AP2 inh -1, MEKK2 mut-MEK5 33*, MEKK2 WT-MEK5 77, MEKK3 PB1 HTS 79*[inhibitor], MEKK2wt confirm 112, MEKK2mut-MEK5 4 and MEKK3 confirm 103.
Screening Cc1nc(SCC(=O)Nc2nc3ccccc3s2)c(C#N)c(C)c1C returned Arrestin-AP2 inh -9, MEKK2 mut-MEK5 -2, MEKK2 WT-MEK5 97 and MEKK3 PB1 HTS 96.
For CCOc1cc(C(=O)OCC(=O)c2c(N)n(C)c(=O)n(C)c2=O)cc(OCC)c1OCC the results were Arrestin-AP2 inh -3, MEKK2 mut-MEK5 9, MEKK2 WT-MEK5 102 and MEKK3 PB1 HTS 102.
For CCOC(=O)N1CCN(C(=O)c2ccc3oc(CCCc4ccccc4)nc3c2)CC1 the results were Arrestin-AP2 inh 10, MEKK2 mut-MEK5 0, MEKK2 WT-MEK5 100 and MEKK3 PB1 HTS 94.
`CCOC(=O)c1cc2cc([N+](=O)[O-])cc(OC)c2oc1=O` gave Arrestin-AP2 inh -3, MEKK2 mut-MEK5 6, MEKK2 WT-MEK5 108 and MEKK3 PB1 HTS 105.
COc1ccccc1NC(=O)CSc1nc2n[nH]c(C)c2c(=N)n1-c1ccccc1Cl was read as Arrestin-AP2 inh 1, MEKK2 mut-MEK5 18, MEKK2 WT-MEK5 140*, MEKK3 PB1 HTS 95, MEKK2wt confirm 139, MEKK2mut-MEK5 21 and MEKK3 confirm 105.
Screening NC(=O)c1cnccc1C=Cc1ccccc1 returned Arrestin-AP2 inh -8.
Cc1ccc(NC(=O)C2=C(C(=O)O)CCCC2)cc1F was read as Arrestin-AP2 inh -10, MEKK2 mut-MEK5 9, MEKK2 WT-MEK5 105 and MEKK3 PB1 HTS 102.
Cn1nc(-c2ccc(C(=O)N3CCN(Cc4ccccc4)CC3)cc2)c2ccccc2c1=O was read as Arrestin-AP2 inh 12, MEKK2 mut-MEK5 -14, MEKK2 WT-MEK5 57*[inhibitor], MEKK3 PB1 HTS 52*[inhibitor], MEKK2wt confirm 108, MEKK2mut-MEK5 3 and MEKK3 confirm 104.
`CCC1(O)CC2CN(CCc3c([nH]c4ccccc34)C(C(=O)OC)(c3cc4c(cc3OC)N(C=O)C3C(O)(C(=O)OC)C(OC(C)=O)C5(CC)C=CCN6CCC43C65)C2)C1` (stereo not given) gave Arrestin-AP2 inh -6.
For COc1cc(NC(=O)c2ccccc2)c(OC)cc1NC(C)=O the results were Arrestin-AP2 inh -2, MEKK2 mut-MEK5 0, MEKK2 WT-MEK5 93 and MEKK3 PB1 HTS 89.
`COc1ccc(CN(C(=O)c2cnccn2)C(C(=O)NC(C)(C)C)c2cc(OC)c(OC)c(OC)c2)cc1` (stereo not given) gave Arrestin-AP2 inh 6, MEKK2 mut-MEK5 -3, MEKK2 WT-MEK5 100 and MEKK3 PB1 HTS 94.
For O=C(c1cc(COc2c(F)cccc2F)on1)N1C[C@H]2CC[C@H]1C2 the results were Arrestin-AP2 inh 4, MEKK2 mut-MEK5 -24, MEKK2 WT-MEK5 68, MEKK3 PB1 HTS 49*[inhibitor], MEKK2wt confirm 18, MEKK2mut-MEK5 -26 and MEKK3 confirm 39*.
`Cc1nnc2sc(-c3ccc(NC(=O)c4ccc(-c5ccc(Cl)cc5Cl)o4)cc3)nn12` gave Arrestin-AP2 inh -2, MEKK2 mut-MEK5 -5, MEKK2 WT-MEK5 83, MEKK3 PB1 HTS 77*[inhibitor], MEKK2wt confirm 100, MEKK2mut-MEK5 0 and MEKK3 confirm 101.
